What all share (format): functional
Test [1] relates to Mus musculus. The test is described as follows: Hypolipidemic activity (16th day serum cholesterol) at 20 mg/kg in CF1 male mice. The method in brief: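 Male CF1 mice (~25 g), given 20 (mg/kg)/day ip at 11:00 a.m. On day 16, tail-vein blood collected between 8:00 and 9:30 a.m. in alkali-free nonheparinized microcapillaries and centrifuged 3 min. Serum cholesterol (mg %) from duplicate 25-µL nonhemolyzed samples by modified Liebermann-Burchard reaction. Reported as % control.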

The test system of test [2] is Mus musculus. In words: Hypolipidemic activity (14th day serum triglyceride) at 20 mg/kg in CF1 male mice. The procedure, abridged: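 Separate group of male CF1 mice (~25 g) dosed ip at 20 (mg/kg)/day for 14 days, injections at 11:00 a.m. Bled by tail vein on day 14 into nonheparinized microcapillary tubes, centrifuged 3 min for serum. Triglycerides (mg %) measured on duplicate 50-µL serum samples. Given as % control.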

Test [3] relates to Mus musculus. In words: Hypolipidemic activity (9th day serum cholesterol) at 20 mg/kg in CF1 male mice. The procedure, abridged: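 Male CF1 mice (~25 g), dosed intraperitoneally at 20 (mg/kg)/day at 11:00 a.m. Tail-vein blood taken on day 9 between 8:00 and 9:30 a.m. into alkali-free nonheparinized microcapillary tubes, spun 3 min for serum. Cholesterol (mg %) in duplicate 25-µL nonhemolyzed serum samples by modified Liebermann-Burchard reaction. Expressed as % control.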

Structures are written as SMILES. Some results are limits rather than exact numbers.

Consider `CCCCN1C(=O)c2ccccc2C1=O`, for which the Control in test [1] was less than 54%; in test [2], 82%; in test [3], less than 72%.
Consider `C=C(CN1C(=O)c2ccccc2S1(=O)=O)C(=O)O`, for which the values for the Control in test [1], in test [2] and in test [3] were 85%, 101% and 85%, respectively.
As to `CCOC(=O)CCN1C(=O)c2ccccc2S1(=O)=O`, the results for the Control in test [1], in test [2] and in test [3] were 71%, 61% and 97%, respectively.
The corresponding values for `CC(=O)CCN1Cc2ccccc2C1=O` are less than 84%, less than 83% and 88%.
For the compound `CC(=O)CCCN1C(=O)c2ccccc2C1=O`, the Control was less than 63% in test [1], less than 59% in test [2] and less than 71% in test [3].
For `O=C1NC(=O)c2ccccc21` [PHTHALIMIDE], in that order: 57%, 44% and 63%.
The corresponding values for `O=C1NCc2ccccc21` are 87%, 78% and 89%.
Take `O=C(O)CCCCN1C(=O)c2ccccc2C1=O`: the values for the Control in test [1], in test [2] and in test [3] were 77%, 54% and 83%, respectively.
With `O=C(O)CCCCCN1C(=O)c2ccccc2S1(=O)=O`, the Control in test [1] stood at 76%; in test [2], 55%; in test [3], 90%.
The corresponding values for `O=C(O)CCCN1C(=O)c2ccccc2S1(=O)=O` are 73%, 48% and 85%.
Consider `O=C(O)CCN1C(=O)c2ccccc2S1(=O)=O`, for which the Control is 47% in test [1], 67% in test [2] and 96% in test [3].
The corresponding values for `CC(=O)CN1C(=O)c2ccccc2S1(=O)=O` are 52%, 66% and 95%.
For `O=C(O)CCCCN1C(=O)c2ccccc2S1(=O)=O`, in that order: 68%, 44% and 96%.
The corresponding values for `O=C1NS(=O)(=O)c2ccccc21` [SACCHARIN] are 67%, 51% and 68%.
For the compound `CC(=O)CN1C(=O)c2ccccc2C1=O`, the Control in test [1] is on record as less than 67%; in test [2], less than 48%; in test [3] it was 80%.
The corresponding values for `CCCCN1Cc2ccccc2C1=O` are 62%, 80% and 68%.
The corresponding values for `O=C(O)CCCN1C(=O)c2ccccc2C1=O` are 68%, 59% and 80%.
As to `CC(=O)CCN1C(=O)c2ccccc2S1(=O)=O`, the Control is reported as 62% in test [1], 51% in test [2] and 60% in test [3].
On to `CCCCCN1C(=O)c2ccccc2S1(=O)=O`, for which the Control in test [1] was 58%; in test [2] it was 62%; in test [3] it was 106%.
On to `CCCCN1Cc2ccccc2S1(=O)=O`, for which the Control in test [1] is listed as 68%; in test [2], 76%; in test [3], 71%.
For `CCCCN1C(=O)c2ccccc2S1(=O)=O`, the Control in test [1] came to 56%; in test [2] it was 76%; in test [3], 76%.
With `O=C(O)CCN1Cc2ccccc2C1=O`, the Control is 97% in test [1], 88% in test [2] and 87% in test [3].
The corresponding values for `O=S1(=O)NCc2ccccc21` are 80%, 86% and 82%.
Consider `CC(=O)CCCN1C(=O)c2ccccc2S1(=O)=O`, for which the Control in test [1] worked out at 77%; in test [2], 77%; in test [3], 73%.
For the compound `CC(=O)CCN1Cc2ccccc2S1(=O)=O`, the Control in test [1] is 81%; in test [2] it was 78%; in test [3] it was 87%.
For `O=C(O)CCN1Cc2ccccc2S1(=O)=O`, in that order: 59%, 76% and 73%.
The corresponding values for `CCCCCN1C(=O)c2ccccc2C1=O` are 58%, 75% and 76%.
Take `O=C(O)CCN1C(=O)c2ccccc2C1=O`: the Control in test [1] is on record as less than 55%; in test [2], less than 58%; in test [3], less than 74%.
The corresponding values for `O=C(O)CCCCCN1C(=O)c2ccccc2C1=O` are 67%, 51% and 81%.
Regarding `CC(=O)CCN1C(=O)c2ccccc2C1=O`, the values for the Control in test [1], in test [2] and in test [3] were less than 63%, less than 58% and less than 67%, respectively.

For the origin of these results see ChEMBL document CHEMBL1122467, “Hypolipidemic activity of phthalimide derivatives. 3. A comparison of phthalimide and 1,2-benzisothiazolin-3-one 1,1-dioxide derivatives to phthalimidine and 1,2-benzisothiazoline 1,1-dioxide congeners” (1983).
